Source: PubChem (Broad Institute)
Hits are enriched below; roughly 1.7% of the tested compounds scored in any of these assays.
Statin myotox sup = suppressors of statin myotoxicity in C2C12 myotubes, primary screen, cell-based, single point, plate reader | C2C12 myotubes + simvastatin, ATP luminescence, 48 h; scaled: DMSO 0, geranylgeraniol control 100 | rescue of ATP level, % at 7.49 µM | 330,000 compounds, 0.78% hits;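 active = mean ATP rescue above about 67%, or every replicate alone reaching that limit, limit read from the data, passing the limit was not always enough; inconclusive = no clear call, values can overlap the other calls; inactive = mean under the limit and some replicate under it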;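 also: myotubes were challenged with 10 µM simvastatin during compound exposure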
SR-BI DiI inh = inhibitors of SR-BI mediated HDL lipid uptake, primary screen, ldlA[mSR-BI] cells, fluorescence, single point. 320,000 compounds, 0.96% hits. inhibition, % at 12.5 µM. Scavenger receptor class B member 1 (Mus musculus), Q61009. AID 488896, 2010. ldlA[mSR-BI] CHO cells, DiI-HDL uptake fluorescence, 3 h;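 active = mean replicate inhibition of at least 70% and a set share of replicates each scoring 70 or more; inconclusive = meets just one of the two criteria; inactive = fails both criteria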
Target sequence (Q61009 whole entry, looked up): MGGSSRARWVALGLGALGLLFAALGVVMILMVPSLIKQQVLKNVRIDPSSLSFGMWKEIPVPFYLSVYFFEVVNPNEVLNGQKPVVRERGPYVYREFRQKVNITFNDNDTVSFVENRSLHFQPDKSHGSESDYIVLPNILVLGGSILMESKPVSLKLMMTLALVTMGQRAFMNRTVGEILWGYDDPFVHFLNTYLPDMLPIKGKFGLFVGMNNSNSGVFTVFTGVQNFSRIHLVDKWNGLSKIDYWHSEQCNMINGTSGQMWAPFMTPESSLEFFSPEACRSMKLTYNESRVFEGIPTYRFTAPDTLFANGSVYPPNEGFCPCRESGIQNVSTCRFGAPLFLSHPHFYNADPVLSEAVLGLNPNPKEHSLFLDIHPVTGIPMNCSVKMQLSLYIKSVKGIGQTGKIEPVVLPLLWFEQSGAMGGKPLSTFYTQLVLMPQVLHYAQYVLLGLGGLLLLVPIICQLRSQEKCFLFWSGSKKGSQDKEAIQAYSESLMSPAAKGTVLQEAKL
SR-BI DiI-HDL act = activators of SR-BI mediated DiI-HDL uptake, primary screen, ldlA[mSR-BI] CHO cells, DiI fluorescence | 3 h; 100 = double the neutral-control signal | activation, % at 12.5 µM | 320,000 compounds, 0.096% hits | AID 504775, 2011;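 active = mean replicate activation of at least 60% and every replicate at or above 60%; inconclusive = mean or all-replicate condition met, but not both; inactive = mean below 60% and not all replicates reaching 60%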
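material = CHO ldlA[mSR-BI] cells | medium = Ham's F12 with 0.5% BSA, HEPES 25 mM, pH 7.4 | reagent = fluorescent DiI-HDL, 10 µg/mL final | compound dosing = single-point compound dose | incubation = 3 h, 37 °C | measured by = bottom-read fluorescence, 550/595 nm | measure = HDL uptake via cellular fluorescence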
Vif inh = HIV Vif self-association inhibitors, primary screen, imaging, HEK293T, single point | HEK293T cells, Vif self-association by quenched fluorescence, 24 h | inhibition, % at 7.49 µM | 340,000 compounds, 0.35% hits | AID 602346, 2012; in the data active = inhibition above about 50%, passing the limit was not always enough; inconclusive = no clear call, values can overlap the other calls; inactive = below about 31%
Hits are given with their value; i = inactive; ? = inconclusive; nt = not tested or not shown.

SMILES	Statin myotox sup	SR-BI DiI inh	SR-BI DiI-HDL act	Vif inh
COc1ccc(NC(=O)N[C@@H]2CC[C@@H](CCNS(=O)(=O)c3cccc(Cl)c3)O[C@@H]2CO)cc1	i	nt	nt	nt
COc1ccc(C(=O)c2sc(Nc3cccc(OC)c3)c(C(=O)Nc3cccc(C)c3C)c2N)cc1	i	i	i	i
CCN(CC)c1ccc(-n2cc3c(=O)n(C)c(=O)n(C)c3c2)cc1	i	74	i	nt
OC(CC1CC12c1ccccc1-c1ncccc12)(c1ccccc1)c1ccccc1 (configuration not stated)	i	i	i	i
Cc1ccc(S(=O)(=O)N(C)C[C@@H]2Oc3ccc(NC(=O)Cn4cnnn4)cc3CC(=O)N([C@@H](C)CO)C[C@H]2C)cc1	i	nt	nt	nt
O=C(N/N=C/c1c(O)ccc2ccccc12)c1ccc(Br)o1	i	124	i	i
C[C@H]1CN([C@@H](C)CO)C(=O)Cc2cc(NS(=O)(=O)c3ccc(F)cc3)ccc2O[C@@H]1CN(C)Cc1ccc(Cl)c(Cl)c1	69	nt	nt	nt
O=C(c1cnn2c(C(F)F)cc(-c3ccccc3)nc12)N1CCN(Cc2ccc3c(c2)OCO3)CC1	nt	78.2	nt	nt
Cc1ccc(N=C2NC(=O)/C(=C/c3cn(C)c4ccccc34)S2)cc1C	i	81.1	i	i
Cc1ccc(C(=O)NC2CC2)cc1S(=O)(=O)N1CCOCC1	i	i	i	i
O=C(CCN1C(=O)/C(=C/c2ccccc2)SC1=S)Nc1ccccn1	93	i	i	i
COc1cccc(S(=O)(=O)N(C)C[C@H]2Oc3ncc(-c4cccc(C(=O)N(C)C)c4)cc3C(=O)N([C@H](C)CO)C[C@H]2C)c1	i	nt	nt	nt
CCOc1cc(C(=S)N2CCOCC2)ccc1OC	i	i	i	66.3
CC(C)[C@H](NC(=O)c1ccccc1)C(=O)OCC(=O)c1ccc2c(c1)NC(=O)CO2	i	i	i	i
Cc1c(Cl)cccc1NC(=O)CNC(=O)Cc1n[nH]c(=O)c2ccccc12	110	i	i	i
Cc1ccc(NC2=CC(=O)CC(C)(C)C2)cc1F	i	i	i	i
c1ccc(CSC2=NNC(c3ccccn3)S2)cc1 (configuration not stated)	nt	nt	nt	i
O=C(COC(=O)c1cc([N+](=O)[O-])ccc1N1CCOCC1)Nc1ccccc1OC(F)F	i	74	i	i
CCOc1ccccc1NC(=O)C(=O)N/N=C/c1cc(Br)ccc1O	i	126	i	i
Oc1ccc(Cl)cc1C1=NNC(c2cccs2)C1 (configuration not stated)	148.6	i	i	i
COc1ccc2c(c1)C(=O)N1[C@H]3c4cc(Cl)ccc4OC[C@@H]3[C@H](c3ccccc3)[C@]1(C)C(=O)N2	i	i	i	i
C[C@@H]1CN([C@@H](C)CO)S(=O)(=O)c2ccc(C#CCN(C)C)cc2O[C@H]1CN(C)Cc1ccc(F)cc1	i	nt	nt	nt
COc1cc(NC(=O)Cc2cccc3ccccc23)c(C(=O)O)cc1OC	83	i	i	i
CN(C)S(=O)(=O)c1ccc(S(=O)(=O)N(CC(=O)Nc2ccccc2)CC2CCCO2)cc1 (configuration not stated)	85.3	i	i	i
CCC(CC)NC(=O)CON=C1c2ccccc2-c2ccccc21	nt	72	i	i
SMILES	Statin myotox sup	SR-BI DiI inh	SR-BI DiI-HDL act	Vif inh
COCc1cn(CC[C@H]2CC[C@H](NC(=O)Nc3ccccc3)[C@@H](CO)O2)nn1	i	nt	nt	nt
CCOc1ccccc1C=NNC(=O)CCCCC(=O)NN=Cc1ccccc1OCC	i	81	i	i
O=C(C[C@H]1C=C[C@@H](NS(=O)(=O)c2cccc(F)c2)[C@H](CO)O1)NCc1ccc2c(c1)OCO2	i	nt	nt	nt
C[C@@H]1CN([C@@H](C)CO)C(=O)Cc2cc(NS(=O)(=O)c3ccc(F)cc3)ccc2O[C@@H]1CN(C)Cc1ccc(C(F)(F)F)cc1	i	nt	nt	nt
COc1ccc(OC)c(NC(=O)c2cc3ccccc3cc2OC)c1	i	i	i	50.5
CCCCNC(=O)c1cc2c(=O)n(CC)c3ccccc3c2s1	i	73	i	i
Cc1ccc(-c2cc(C(F)F)n3ncc(C(=O)N4CCN(c5ccccn5)CC4)c3n2)cc1	i	77.9	i	i
COc1cccc(-c2ccc3c(c2)O[C@H](CN(C)Cc2ccncc2)[C@H](C)CN([C@@H](C)CO)S3(=O)=O)c1	i	nt	nt	nt
Cc1noc(C)c1S(=O)(=O)Nc1ccc2c(c1)C(=O)N([C@@H](C)CO)C[C@H](C)[C@@H](CN(C)S(=O)(=O)c1ccc(Cl)cc1)OCCCC[C@@H](C)O2	i	nt	nt	nt
CCC(=O)N1[C@@H]2c3ccc(-c4ccccc4)c(=O)n3C[C@H]1[C@H](CO)[C@H]2C(=O)N1CCN(C)CC1	i	nt	nt	nt
O=C(Nc1cc(F)ccc1F)N1C[C@@H]2[C@H](c3ccccc31)[C@@H](CO)N2Cc1cccnc1	i	nt	nt	nt
O=C(Nc1ccc(F)c(Cl)c1)Nc1csc2ccccc12	nt	87	i	i
CO[C@H]1CN(C)C(=O)c2cc(NC(C)=O)ccc2OC[C@@H](C)N(C(=O)CN2CCOCC2)C[C@H]1C	i	nt	nt	nt
